≈ marks a conversion by molar mass, not a printed value. Calls of active or inactive are those of the source. The rule behind the calls is not given here.
Key:
[1] = test system: Meyerozyma guilliermondii; test: Antifungal activity against Candida guilliermondii IBA 155 assessed as decrease in fungal cell growth at 0.78 to 12.5 mg/L incubated for 24 hrs by CLSI broth dilution method; type: functional; settings: IBA 155, 24 h
Outline: (§1)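 Yeast broth dilution in RPMI 1640 with 2% glucose, compounds in DMSO. Yeasts pre-grown on Sabouraud dextrose agar. Growth read after 35 °C, 24 h.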

Staphylococcus aureus = test: Antibacterial activity against Staphylococcus aureus ATCC 6538P measured after 18 hrs by CLSI broth dilution method; type: functional
Outline: (§2)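 Broth MIC in Mueller-Hinton II broth following CLSI, compounds dissolved in DMSO. Strains subcultured twice on tryptic soy agar before testing. Growth read after 35 °C, 18 h.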

[2] = test system: Stenotrophomonas maltophilia; test: Antibacterial activity against Stenotrophomonas maltophilia ATCC 13637 measured after 18 hrs by CLSI broth dilution method; type: functional; settings: ATCC 13637, 18 h; outline: as §2
Klebsiella pneumoniae [3] = test: Antibacterial activity against Klebsiella pneumoniae ATCC 13883 assessed as fold reduction of MIC in presence of efflux pump inhibitor PAbetaN incubated for 18 hrs by broth microdilution method; type: functional
Outline: (§3)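 MICs determined with and without PAβN at 50 mg/L in Mueller-Hinton broth containing 1 mM MgSO₄. 2-fold serial dilutions per CLSI. Fold change taken from the paired MICs after 35 °C, 18 h.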

Saccharomyces cerevisiae = test: Antifungal activity against Saccharomyces cerevisiae ATCC 9763 assessed as decrease in fungal cell growth at 0.78 to 12.5 mg/L incubated for 24 hrs by CLSI broth dilution method; type: functional; settings: ATCC 9763, 24 h
Outline: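 Yeast strain subcultured on Sabouraud dextrose agar for 24–48 h at 30 °C before testing. Compounds dissolved in DMSO.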

Enterococcus faecium [4] = test: Antibacterial activity against Enterococcus faecium ATCC 6057 measured after 18 hrs by CLSI broth dilution method; type: functional; settings: ATCC 6057, 18 h; outline: as §2
Acinetobacter baumannii [5] = test: Antibacterial activity against Acinetobacter baumannii ATCC 19606 measured after 18 hrs by CLSI broth dilution method; type: functional; settings: ATCC 19606, 18 h; outline: as §2
[6] = test system: Stenotrophomonas maltophilia; test: Antibacterial activity against Stenotrophomonas maltophilia ATCC 13637 assessed as fold reduction of MIC in presence of efflux pump inhibitor PAbetaN incubated for 18 hrs by broth microdilution method; type: functional; outline: as §3
Candida parapsilosis [7] = test: Antifungal activity against Candida parapsilosis ATCC 22019 assessed as decrease in fungal cell growth at 0.78 to 12.5 mg/L incubated for 24 hrs by CLSI broth dilution method; type: functional; settings: Lodderomyces parapsilosis, ATCC 22019, 24 h; outline: as §1
[8] = test system: Staphylococcus epidermidis; test: Antibacterial activity against Staphylococcus epidermidis ATCC 12228 assessed as diameter of zone inhibition measured after 18 hrs by CLSI disc diffusion method; type: functional
Outline: (§4)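 Disc diffusion on Mueller-Hinton II agar. Compounds dissolved in DMSO. Strains stored at -80 °C and subcultured twice on tryptic soy agar before testing. Inhibition zones read after 35 °C, 18 h.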

Bacillus subtilis = test: Antibacterial activity against Bacillus subtilis ATCC 6633 assessed as diameter of zone inhibition measured after 18 hrs by CLSI disc diffusion method; type: functional; outline: as §4
[9] = test system: Bordetella bronchiseptica; test: Antibacterial activity against Bordetella bronchiseptica ATCC 4617 measured after 18 hrs by CLSI broth dilution method; type: functional; settings: ATCC 4617, 18 h; outline: as §2
Enterococcus faecalis = test: Antibacterial activity against Enterococcus faecalis ATCC 29212 measured after 18 hrs by CLSI broth dilution method; type: functional; settings: ATCC 29212, 18 h; outline: as §2
Candida albicans [10] = test: Antifungal activity against Candida albicans ATCC 90028 assessed as diameter of zone inhibition incubated for 24 hrs by CLSI disc diffusion method; type: functional
Outline: (§5)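 Yeast disc diffusion on Mueller-Hinton agar supplemented with 2% glucose and 0.5 mg/L methylene blue. Compounds in DMSO. Yeasts subcultured on Sabouraud dextrose agar before testing. Zones read after 35 °C, 24 h.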

Pseudomonas aeruginosa [11] = test: Antibacterial activity against Pseudomonas aeruginosa ATCC 27853 measured after 18 hrs by CLSI broth dilution method; type: functional; settings: ATCC 27853, 18 h; outline: as §2
[12] = test system: Bordetella bronchiseptica; test: Antibacterial activity against Bordetella bronchiseptica ATCC 4617 assessed as diameter of zone inhibition measured after 18 hrs by CLSI disc diffusion method; type: functional; outline: as §4
Candida parapsilosis [13] = test: Antifungal activity against Candida parapsilosis ATCC 22019 assessed as diameter of zone inhibition incubated for 24 hrs by CLSI disc diffusion method; type: functional; outline: as §5
Escherichia coli [14] = test: Antibacterial activity against Escherichia coli ATCC 25922 assessed as diameter of zone inhibition measured after 18 hrs by CLSI disc diffusion method; type: functional; outline: as §4
Pseudomonas aeruginosa [15] = test: Antibacterial activity against Pseudomonas aeruginosa ATCC 27853 assessed as diameter of zone inhibition measured after 18 hrs by CLSI disc diffusion method; type: functional, organism-based; outline: as §4
Burkholderia cepacia = test: Antibacterial activity against Burkholderia cepacia ATCC 25416 assessed as diameter of zone inhibition measured after 18 hrs by CLSI disc diffusion method; type: functional; outline: as §4
Klebsiella pneumoniae [16] = test: Antibacterial activity against Klebsiella pneumoniae ATCC 13883 measured after 18 hrs by CLSI broth dilution method; type: functional; settings: ATCC 13883, 18 h; outline: as §2
Acinetobacter baumannii [17] = test: Antibacterial activity against Acinetobacter baumannii ATCC 19606 assessed as diameter of zone inhibition measured after 18 hrs by CLSI disc diffusion method; type: functional; outline: as §4
Proteus mirabilis [18] = test: Antibacterial activity against Proteus mirabilis ATCC 12453 assessed as fold reduction of MIC in presence of efflux pump inhibitor PAbetaN incubated for 18 hrs by broth microdilution method; type: functional; outline: as §3
Candida albicans [19] = test: Antifungal activity against Candida albicans ATCC 90028 assessed as decrease in fungal cell growth at 0.78 to 12.5 mg/L incubated for 24 hrs by CLSI broth dilution method; type: functional; settings: ATCC 90028, 24 h; outline: as §1
Serratia marcescens = settings: ATCC 13880
Escherichia coli [20] = test: Antibacterial activity against Escherichia coli ATCC 25922 assessed as fold reduction of MIC in presence of efflux pump inhibitor PAbetaN incubated for 18 hrs by CLSI broth microdilution method; type: functional; outline: as §3
Pichia kudriavzevii = test: Antifungal activity against Candida krusei ATCC 6258 assessed as decrease in fungal cell growth at 0.78 to 12.5 mg/L incubated for 24 hrs by CLSI broth dilution method; type: functional; settings: ATCC 6258, 24 h; outline: as §1
Candida tropicalis = test: Antifungal activity against Candida tropicalis IBA 171 assessed as decrease in fungal cell growth at 0.78 to 12.5 mg/L incubated for 24 hrs by CLSI broth dilution method; type: functional; settings: IBA 171, 24 h; outline: as §1
Proteus mirabilis [21] = test: Antibacterial activity against Proteus mirabilis ATCC 12453 measured after 18 hrs by CLSI broth dilution method; type: functional; settings: ATCC 12453, 18 h; outline: as §2
[22] = Dissociation constant, pKa1 of compound in 0.1 M NaOH by potentiometric analysis; type: physicochemical
Proteus mirabilis [23] = test: Antibacterial activity against Proteus mirabilis ATCC 12453 assessed as diameter of zone inhibition measured after 18 hrs by CLSI disc diffusion method; type: functional; outline: as §4
[24] = test system: Meyerozyma guilliermondii; test: Antifungal activity against Candida guilliermondii IBA 155 assessed as diameter of zone inhibition incubated for 24 hrs by CLSI disc diffusion method; type: functional; outline: as §5
Enterococcus faecium [25] = test: Antibacterial activity against Enterococcus faecium ATCC 6057 assessed as diameter of zone inhibition measured after 18 hrs by CLSI disc diffusion method; type: functional; outline: as §4

## C[Si]1(C)OB(O)c2ccc(Cl)c(Cl)c21
[1]
  MIC: 25 µg/mL (≈ 101 µM)
Staphylococcus aureus
  MIC: 6.25 µg/mL (≈ 25.3 µM)
[2]
  MIC: 200 µg/mL (≈ 810 µM)
Klebsiella pneumoniae [3]
  fold change (FC): 32
Saccharomyces cerevisiae
  MIC: 6.25 µg/mL (≈ 25.3 µM)
Enterococcus faecium [4]
  MIC: 25 µg/mL (≈ 101 µM)
Acinetobacter baumannii [5]
  MIC: 400 µg/mL (≈ 1620 µM)
[6]
  fold change (FC): 32
Candida parapsilosis [7]
  MIC: 12.5 µg/mL (≈ 50.6 µM)
[8]
  diameter of the inhibition zone (DIZ): 22 mm
Bacillus subtilis
  diameter of the inhibition zone (DIZ): 33 mm
[9]
  MIC: 100 µg/mL (≈ 405 µM)
Enterococcus faecalis
  MIC: 25 µg/mL (≈ 101 µM)
Candida albicans [10]
  diameter of the inhibition zone (DIZ): 33 mm
Pseudomonas aeruginosa [11]
  MIC: > 400 µg/mL
[12]
  diameter of the inhibition zone (DIZ): 12 mm
Candida parapsilosis [13]
  diameter of the inhibition zone (DIZ): 28 mm
Escherichia coli [14]
  diameter of the inhibition zone (DIZ): inactive
Pseudomonas aeruginosa [15]
  diameter of the inhibition zone (DIZ): inactive
Burkholderia cepacia
  diameter of the inhibition zone (DIZ): inactive
Klebsiella pneumoniae [16]
  MIC: 400 µg/mL (≈ 1620 µM)
Acinetobacter baumannii [17]
  diameter of the inhibition zone (DIZ): inactive
Proteus mirabilis [18]
  fold change (FC): 4
Candida albicans [19]
  MIC: 12.5 µg/mL (≈ 50.6 µM)
Serratia marcescens
  DIZ: inactive
Escherichia coli [20]
  fold change (FC): 64
Pichia kudriavzevii
  MIC: 12.5 µg/mL (≈ 50.6 µM)
Candida tropicalis
  MIC: 3.12 µg/mL (≈ 12.7 µM)
Proteus mirabilis [21]
  MIC: > 400 µg/mL
[22]
  pKa: 6
Proteus mirabilis [23]
  diameter of the inhibition zone (DIZ): inactive
[24]
  diameter of the inhibition zone (DIZ): 47 mm
Enterococcus faecium [25]
  diameter of the inhibition zone (DIZ): 28 mm

Source: ChEMBL document CHEMBL4346672, “Antimicrobial and KPC/AmpC inhibitory activity of functionalized benzosiloxaboroles” (Eur J Med Chem, 2019)
